Results from ChEMBL document CHEMBL4257504, “Tricyclic xanthine derivatives containing a basic substituent: adenosine receptor affinity and drug-related properties” (Medchemcomm, 2018).
pIC50, pKi: −log10 of the molar value. ≈ marks a conversion by molar mass, not a printed value. One block for each compound: values may come before it.

How the values were obtained:
[1] = Metabolic stability in rat liver microsomes at 50 uM preincubated for 5 mins followed by addition of NADPH regenerating system and measured after 120 mins by UPLC/MS analysis; type: ADME, microsome; details: 2 h
How it was run: (§1)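 Incubations use pooled human (adult male and female) or rat liver microsomes at 1 mg/ml in 0.1 M Tris-HCl pH 7.4 with compound at 50 μM. After 5 min preincubation at 37 °C, an NADPH regenerating system is added to start the reaction. Cold methanol stops it at 120 min; samples are centrifuged and the supernatant analysed by UPLC/MS.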

HEK293 = experiment: Cytotoxicity against HEK293 cells assessed as decrease in cell viability after 48 hrs by formazan dye-based EZ4U assay; details: Homo sapiens, HEK293, 48 h
How it was run: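 HEK-293 cells are seeded at 1 × 10^4 per well and grown 24 h to 60% confluence. Compounds (25 mM DMSO stocks) are diluted into medium at final 0.1–250 μM, with DMSO ≤1%, and left 48 h.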

Adenosine receptor A3 [2] = molecular target: T1, Adenosine receptor A3 (Homo sapiens, UniProt P0DMS8); experiment: Displacement of [3H]PSB-11 from human adenosine A3 receptor expressed in CHO cell membranes
T1 sequence (P0DMS8 whole entry): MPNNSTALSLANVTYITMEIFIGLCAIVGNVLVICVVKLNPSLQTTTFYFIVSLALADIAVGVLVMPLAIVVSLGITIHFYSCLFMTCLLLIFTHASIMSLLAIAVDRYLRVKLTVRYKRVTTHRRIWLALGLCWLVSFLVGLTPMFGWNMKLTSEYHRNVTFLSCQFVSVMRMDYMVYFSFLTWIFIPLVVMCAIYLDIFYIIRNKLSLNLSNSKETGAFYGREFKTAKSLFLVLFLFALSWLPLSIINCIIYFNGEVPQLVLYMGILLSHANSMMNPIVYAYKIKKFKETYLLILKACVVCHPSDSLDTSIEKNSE
How it was run: (§2)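 Membranes from CHO cells recombinantly expressing human A2B or A3 receptor. Radioligands are [3H]PSB-603 for A2B and [3H]PSB-11 for A3. Competition curves use six to ten test-compound concentrations spanning three orders of magnitude, with at least three independent experiments.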

[3] = Metabolic stability in human liver microsomes at 50 uM preincubated for 5 mins followed by addition of NADPH regenerating system and measured after 120 mins by UPLC/MS analysis; type: ADME, microsome; details: 2 h; how it was run: as §1
Adenosine receptor A2b [4] = molecular target: T2, Adenosine receptor A2b (Homo sapiens, UniProt P29275); experiment: Displacement of [3H]PSB-603 from human adenosine A2B receptor expressed in CHO cell membranes
T2 sequence (P29275 whole entry): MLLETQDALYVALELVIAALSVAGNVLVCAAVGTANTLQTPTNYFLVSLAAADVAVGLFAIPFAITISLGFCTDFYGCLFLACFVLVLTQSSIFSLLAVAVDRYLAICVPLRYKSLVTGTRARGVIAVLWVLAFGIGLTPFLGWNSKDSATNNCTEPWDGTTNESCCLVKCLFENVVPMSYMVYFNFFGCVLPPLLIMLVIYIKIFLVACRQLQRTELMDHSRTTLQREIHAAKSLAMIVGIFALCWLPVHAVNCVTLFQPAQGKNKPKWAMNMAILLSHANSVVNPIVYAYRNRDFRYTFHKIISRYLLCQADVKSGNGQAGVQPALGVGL

Adenosine receptor A2a = Adenosine receptor A2a (Rattus norvegicus, UniProt P30543); experiment: Displacement of [3H]MSX-2 from adenosine A2A receptor in rat brain striatal membranes; type: cell membranes, Striatum, Membrane
Sequence of Adenosine receptor A2a (P30543 whole entry): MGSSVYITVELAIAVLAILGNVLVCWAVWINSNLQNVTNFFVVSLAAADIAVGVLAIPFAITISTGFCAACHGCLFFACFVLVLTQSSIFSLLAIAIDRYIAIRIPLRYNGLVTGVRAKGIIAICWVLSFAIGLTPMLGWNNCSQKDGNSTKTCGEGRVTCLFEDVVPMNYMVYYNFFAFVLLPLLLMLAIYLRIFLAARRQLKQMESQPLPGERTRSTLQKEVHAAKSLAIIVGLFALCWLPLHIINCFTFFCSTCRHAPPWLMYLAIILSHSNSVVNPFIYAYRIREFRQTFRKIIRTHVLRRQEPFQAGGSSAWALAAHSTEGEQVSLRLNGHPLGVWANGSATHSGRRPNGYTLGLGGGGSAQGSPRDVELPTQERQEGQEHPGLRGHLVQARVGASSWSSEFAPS
How it was run: (§3)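 Membrane radioligand binding: A1 in rat brain cortical membranes and A2A in rat brain striatal membranes, with human A1 and A2A in recombinant CHO cell membranes. Radioligands are [3H]CCPA for A1 and [3H]MSX-2 for A2A. Full concentration-inhibition curves use six to ten concentrations spanning three orders of magnitude, with at least three independent experiments.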

Cytochrome P450 3A4 = Cytochrome P450 3A4 (Homo sapiens, UniProt P08684); experiment: Inhibition of recombinant human CYP3A4 by bioluminescence method; type: ADME
Sequence of Cytochrome P450 3A4 (P08684 whole entry): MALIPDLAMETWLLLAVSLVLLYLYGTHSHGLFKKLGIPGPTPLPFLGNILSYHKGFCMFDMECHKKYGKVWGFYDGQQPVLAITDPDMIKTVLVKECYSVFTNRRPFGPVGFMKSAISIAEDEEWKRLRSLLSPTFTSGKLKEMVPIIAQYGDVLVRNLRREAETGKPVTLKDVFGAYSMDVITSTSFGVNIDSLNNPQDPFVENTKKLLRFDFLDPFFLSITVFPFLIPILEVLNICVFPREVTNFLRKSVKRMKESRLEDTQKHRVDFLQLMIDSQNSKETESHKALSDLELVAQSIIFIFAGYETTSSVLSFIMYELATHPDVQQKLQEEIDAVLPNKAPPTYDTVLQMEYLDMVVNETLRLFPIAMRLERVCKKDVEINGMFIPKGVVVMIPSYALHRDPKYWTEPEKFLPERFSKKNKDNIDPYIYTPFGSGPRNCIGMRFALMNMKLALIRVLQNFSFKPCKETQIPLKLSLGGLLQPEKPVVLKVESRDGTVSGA

Adenosine receptor A1 = molecular target: T3, Adenosine receptor A1 (Rattus norvegicus, UniProt P25099); experiment: Displacement of [3H]CCPA from adenosine A1 receptor in rat brain cortical membranes; type: cell membranes; how it was run: as §3
T3 sequence (P25099 whole entry): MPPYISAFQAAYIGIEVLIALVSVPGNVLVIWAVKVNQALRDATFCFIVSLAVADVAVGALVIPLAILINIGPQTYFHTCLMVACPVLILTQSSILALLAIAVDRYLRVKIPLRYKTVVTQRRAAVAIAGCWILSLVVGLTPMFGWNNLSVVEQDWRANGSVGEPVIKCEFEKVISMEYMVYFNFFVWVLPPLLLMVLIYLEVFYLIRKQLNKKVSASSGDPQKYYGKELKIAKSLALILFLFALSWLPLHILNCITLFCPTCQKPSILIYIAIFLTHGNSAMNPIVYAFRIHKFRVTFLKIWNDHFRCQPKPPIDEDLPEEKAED

Adenosine receptor A3 [5] = molecular target: T1, Adenosine receptor A3; experiment: Binding affinity to human adenosine A3 receptor by radioligand displacement assay
How it was run: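 Membranes from CHO cells recombinantly expressing human A2B or A3 receptor. Competition curves use six to ten test-compound concentrations spanning three orders of magnitude, with at least three independent experiments.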

Adenosine receptor A2b [6] = molecular target: T2, Adenosine receptor A2b; experiment: […] from human adenosine A2B receptor expressed in CHO cell membranes; details: in the assay text read “[3H]PSB-603” for “[3H]PSB-602”; how it was run: as §2
[7] = Solubility of compound in water after over night incubation by UV spectroscopic method; type: physicochemical
How it was run: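 Compound (10 mg, basic form) is suspended in 2 mL water, boiled 5 min, left overnight at 20 °C and filtered. The filtrate is diluted 10–80-fold in MeOH and read by UV in 90% MeOH/H2O. Concentration comes from seven-point standard curves (10^-3 to 10^-1 mg/mL) by linear regression, multiplied by the dilution factor.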

[8] = (§4) Drug level in rat liver microsomes treated with 2-(4-(2-(1,3-Dibutyl-2,4-dioxo-1,2,3,4,7,8-hexahydropyrimido[2,1-f]purin-9(6H)-yl)ethyl)phenoxy)-N-(3-(diethylamino)propyl)-acetamide at 50 uM preincubated for 5 mins followed by addition of NADPH regenerating system and measured after 120 mins by UPLC/MS analysis; type: ADME, microsome; details: 2 h; how it was run: as §1
[9] = as §4, with “in human” for “in rat”; type: ADME, microsome; details: 2 h; how it was run: as §1

Stability [1]: Stable | pKi (Adenosine receptor A3 [2]): 6.69 | Stability [3]: Stable | pKi (Adenosine receptor A2b [4]): 7.18 | pKi (Adenosine receptor A2a): 6.34 | inhibition (INH) (Cytochrome P450 3A4; human, recombinant enzyme): Not Active | pKi (Adenosine receptor A1): 7.44
Structure (SMILES): CCCCn1c(=O)c2c(nc3n2CCCN3CCc2ccc(OCC(=O)NCCN3CCCC3)cc2)n(CCCC)c1=O
pIC50 (HEK293): 4.63

pKi (Adenosine receptor A3 [5]): 5.36
Structure (SMILES): CCCn1c(=O)c2[nH]c(C34CC5CC(CC3C5)C4)nc2n(CCC)c1=O [ROLOFYLLINE]

pKi (Adenosine receptor A3 [2]): 6.61 | pKi (Adenosine receptor A2b [6]): 6.90 | pKi (Adenosine receptor A2a): 6.50 | pIC50 (Cytochrome P450 3A4): 6.64 | solubility [7]: 632 µM (≈ 385 µg/mL) | pKi (Adenosine receptor A1): 7.61
Structure (SMILES): CCCCn1c(=O)c2c(nc3n2CCCN3CCc2ccc(OCC(=O)NCCCN(CC)CC)cc2)n(CCCC)c1=O
pIC50 (HEK293): 4.56

Drug metabolism [8]: Metabolite_Detected | Drug metabolism [9]: Metabolite_Detected
Structure (SMILES): CCCCn1c(=O)c2c(nc3n2CCCN3CCc2ccc(OCC(=O)NCCCNCC)cc2)n(CCCC)c1=O
